IC50, Activity and viability data for 16 compounds are collected here from ChEMBL document CHEMBL5518184, “Structural basis for specific inhibition of salicylate synthase from Mycobacterium abscessus” (Eur J Med Chem, 2024).

The structures appear in SMILES notation.

A short description of data set [1]: Inhibition of Mycobacterium abscessus ATCC 19977 salicylate synthase expressed in Escherichia coli BL21 (DE3) cells using chorismic acid as substrate by fluorimetric assay. On the set-up: species or system Mycobacteroides abscessus. The method, boiled down: (§1)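 Purified enzyme (IMAC plus gel filtration) at 1–2 μM in 50 mM Hepes pH 7.5, 5 mM MgCl₂, 37 °C, with 50 μM chorismic acid; fluorimetric read-out at Ex 305 / Em 420 nm. IC50 measured over 0.1–200 μM inhibitor for compounds leaving under 30 % residual activity at 100 μM, fitted as A[I] = A[0]·(1 − [I]/([I]+IC50)).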

Data set [2] deals with Mycobacteroides abscessus. Description: Inhibition of Mycobacterium abscessus ATCC 19977 salicylate synthase expressed in Escherichia coli BL21 (DE3) cells using chorismic acid as substrate assessed as residual activity at 100 uM by fluorimetric assay relative to control. Put shortly:
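Enzyme purified by IMAC and gel filtration, used at 1–2 μM in 50 mM Hepes pH 7.5 with 5 mM MgCl₂ at 37 °C. Reaction started with 50 μM chorismic acid; fluorescence read at Ex 305 / Em 420 nm. Compound tested at a fixed 100 μM; percent residual activity recorded.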

Data set [3] has as its system Mycobacterium tuberculosis. Kind of data set: Inhibition of Mycobacterium tuberculosis salicylate synthase expressed in Escherichia coli BL21 cells using chorismic acid as substrate assessed as residual activity at 100 uM by fluorimetric assay relative to control. Put shortly: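 Recombinant His-purified enzyme (IMAC plus gel filtration), 1–2 μM, in 50 mM Hepes pH 7.5, 5 mM MgCl₂ at 37 °C. Reaction started with chorismic acid at a subsaturating 50 μM. Compound tested at a fixed 100 μM. Fluorescence monitored at Ex 305 nm / Em 420 nm, and activity expressed as % residual activity.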

A short description of data set [4]: Inhibition of Mycobacterium abscessus ATCC 19977 salicylate synthase expressed in Escherichia coli BL21 (DE3) cells by fluorimetric assay. More on the design: species or system Mycobacteroides abscessus. The method, boiled down:
as §1

A short description of data set [5]: Inhibition of Mycobacterium tuberculosis salicylate synthase expressed in Escherichia coli BL21 cells using chorismic acid as substrate by fluorimetric assay. The method, boiled down:
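Purified recombinant enzyme, 1–2 μM, in 50 mM Hepes pH 7.5, 5 mM MgCl₂ at 37 °C, with 50 μM chorismic acid. Fluorescence read at Ex 305 nm / Em 420 nm. Run only for compounds with residual activity below 30 % at 100 μM. Activity measured across 0.1–200 μM inhibitor and IC50 fitted as A[I] = A[0]·(1 − [I]/([I]+IC50)).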

Data set [6] is described as follows: Inhibition of Mycobacterium abscessus ATCC 19977 salicylate synthase expressed in Escherichia coli BL21 (DE3) cells using chorismic acid as substrate in presence of BSA by fluorimetric assay. More on the design: species or system Mycobacteroides abscessus. The method, boiled down:
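IC50 determined in the standard fluorimetric chorismate assay (1–2 μM enzyme, 50 mM Hepes pH 7.5, 5 mM MgCl₂, 37 °C, 50 μM chorismic acid, Ex 305 / Em 420 nm) with 0.1 mg/mL BSA added.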

Data set [7] can be described thus: Inhibition of Mycobacterium abscessus ATCC 19977 salicylate synthase expressed in Escherichia coli BL21 (DE3) cells using chorismic acid as substrate in presence of Triton X-100 by fluorimetric assay. On the set-up: species or system Mycobacteroides abscessus. The method, boiled down:
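IC50 determined in the standard fluorimetric chorismate assay (1–2 μM enzyme, 50 mM Hepes pH 7.5, 5 mM MgCl₂, 37 °C, 50 μM chorismic acid) with 0.01 % (v/v) Triton X-100 added as detergent.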

A short description of data set [8]: Inhibition of Mycobacterium abscessus ATCC 19977 salicylate synthase expressed in Escherichia coli BL21 (DE3) cells using chorismic acid as substrate in presence of DTT by fluorimetric assay. More on the design: species or system Mycobacteroides abscessus. Put shortly:
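IC50 determined in the standard fluorimetric chorismate assay (1–2 μM enzyme, 50 mM Hepes pH 7.5, 5 mM MgCl₂, 37 °C, 50 μM chorismic acid) with 100 μM DTT added to rule out cysteine reactivity.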

Data set [9] in a line: Cytotoxicity against human fibroblast assessed as viable cells at 10 uM incubated for 96 hrs by MTS assay relative to control. The format is toxicity, cell-based. Particulars: human fibroblasts, read-out: Activity. Put shortly:
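Juvenile human foreskin fibroblasts grown in DMEM with 10 % FBS, 1 % L-glutamine and penicillin/streptomycin; 1 × 10⁴ cells/well, treated after 24 h at 0.5, 1, 5 and 10 μM. After 96 h, viability read by MTS at 490 nm and expressed as percent of untreated cells; three independent experiments.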

A word on the IC50: it is the concentration that inhibits the measured activity by half. With `NS(=O)(=O)c1ccc(-c2ccc(C(=O)O)o2)cc1`, half-maximal inhibition in data set [1] (IC50) required 19.3 µM. Besides, the Activity in data set [2] was determined as 16%.
Take `O=C(O)c1ccc(-c2cccc(C(F)(F)F)c2)o1`: the Activity in data set [2] is 35%; in data set [3] it was 42%.
As for `NS(=O)(=O)c1cccc(-c2cccc(C(=O)O)c2)c1`, in [2], the Activity was determined as 89.4%.
Take `O=C(O)c1ccc(-c2ccc(C(F)(F)F)cc2C(F)(F)F)o1`: in data set [4], the IC50 is around 5 µM.
`NS(=O)(=O)c1ccccc1-c1ccc(C(=O)O)o1`: the Activity in data set [2] was found to be 97.1%.
With `O=C(O)c1ccc(-c2cccc(O)c2)o1`, the Activity in data set [2] amounted to 65%; in [3], 70.4%.
On to `CS(=O)(=O)c1cccc(-c2ccc(C(=O)O)o2)c1`, for which the IC50 in data set [1] was 3.6 µM; in data set [5], 34.9 µM. Besides, the Activity is 5.4% in [2] and 25.8% in data set [3].
As to `Nc1cccc(-c2ccc(C(=O)O)o2)c1`, the Activity worked out at 48.3% in [2] and 65.8% in data set [3].
As to `NS(=O)(=O)c1cccc(-c2ccc(C(=O)O)o2)c1`, the IC50 in data set [1] was found to be 2.6 µM; in [5], 39.7 µM; in [6], 2.8 µM; in data set [7] it was 2.8 µM; in data set [8], 3.3 µM. Further, the Activity in [2] turned out to be 0.6%; in data set [3] it was 28.6%. In data set [9], the viability at 96 h, 10 µM was determined as 99.5%.
In the case of `O=C(O)c1ccc(-c2cccc(Cl)c2)o1`, the Activity in data set [2] stood at 88.3%; in data set [3], 102%.
Consider `O=C(O)c1cccc(-c2ccc(C(=O)O)o2)c1`, for which the figures for the Activity in data set [2] and in data set [3] were 33.3% and 27.2%, respectively. Besides, the midpoint of inhibition in data set [5], the IC50, lay at 35.2 µM.
On to `CNC(=O)c1cccc(-c2ccc(C(=O)O)o2)c1`, for which the values for the Activity in data set [2] and in data set [3] were 53.3% and 84%, respectively.
`N#Cc1cccc(-c2ccc(C(=O)O)o2)c1`: the IC50 in data set [1] amounted to 12.1 µM; in data set [5] it was 6.3 µM. Besides, the Activity in data set [2] is 3.2%; in data set [3] it was 3.1%.
The like results for `NC(=O)c1cccc(-c2ccc(C(=O)O)o2)c1` were, in that order, 42.9 µM, 31.4 µM, 25.8% and 20.9%.
In the case of `Cc1cccc(-c2ccc(C(=O)O)o2)c1`, the Activity in data set [2] turned out to be 54.7%; in data set [3], 104%.
With `COC(=O)c1ccc(-c2cccc(S(N)(=O)=O)c2)o1`, the Activity in data set [2] stood at 55.3%.
